Laboratory results published in ChEMBL document CHEMBL1140994, “Ranking the selectivity of PubChem screening hits by activity-based protein profiling: MMP13 as a case study” (Bioorg Med Chem, 2009).
Calls of active or inactive are those of the source. The calls are words filed in the database; no cut-off is given here.

Tests used:
[1] = target: Stromelysin-1 (Homo sapiens) (UniProt P08254); experiment: Inhibition of human recombinant MMP3 at 200 uM by HxBPyne probe-based competitive activity based protein profiling assay in presence of 5 uM HxBpane competitor
Stromelysin-1 (Homo sapiens), sequence (P08254 100-477 limits assumed): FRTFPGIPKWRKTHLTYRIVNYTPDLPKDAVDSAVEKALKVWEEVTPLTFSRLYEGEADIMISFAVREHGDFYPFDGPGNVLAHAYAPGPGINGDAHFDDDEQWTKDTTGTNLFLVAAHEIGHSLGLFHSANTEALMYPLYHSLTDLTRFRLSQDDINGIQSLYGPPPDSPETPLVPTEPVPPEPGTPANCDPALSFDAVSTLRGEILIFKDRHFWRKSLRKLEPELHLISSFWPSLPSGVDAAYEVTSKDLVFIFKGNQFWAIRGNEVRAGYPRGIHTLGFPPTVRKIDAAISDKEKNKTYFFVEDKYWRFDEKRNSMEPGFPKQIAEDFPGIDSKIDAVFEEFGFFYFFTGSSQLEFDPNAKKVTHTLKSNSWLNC
Outline: (§1)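 Recombinant enzyme at 0.5 μM final in mouse liver soluble proteome (1 mg protein/mL in PBS). HxBPyne probe cocktail 0.5 μM total final, with inhibitor 200 μM or DMSO. Preincubated 30 min on ice, then UV 365 nm for 1 h on ice. Rhodamine-azide click chemistry, 1 h RT in dark. SDS-PAGE with in-gel fluorescence; band intensity given as % of DMSO control.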

[2] = target: Stromelysin-2 (Homo sapiens) (UniProt P09238); experiment: Inhibition of human recombinant MMP10 at 200 uM by HxBPyne probe-based competitive activity based protein profiling assay in presence of 5 uM HxBpane competitor; outline: as §1
[3] = target: T1, Stromelysin-3 (Homo sapiens) (UniProt P24347); experiment: Inhibition of human recombinant MMP11 at 200 uM by HxBPyne probe-based competitive activity based protein profiling assay in presence of 5 uM HxBpane competitor; outline: as §1
T1 sequence (whole entry): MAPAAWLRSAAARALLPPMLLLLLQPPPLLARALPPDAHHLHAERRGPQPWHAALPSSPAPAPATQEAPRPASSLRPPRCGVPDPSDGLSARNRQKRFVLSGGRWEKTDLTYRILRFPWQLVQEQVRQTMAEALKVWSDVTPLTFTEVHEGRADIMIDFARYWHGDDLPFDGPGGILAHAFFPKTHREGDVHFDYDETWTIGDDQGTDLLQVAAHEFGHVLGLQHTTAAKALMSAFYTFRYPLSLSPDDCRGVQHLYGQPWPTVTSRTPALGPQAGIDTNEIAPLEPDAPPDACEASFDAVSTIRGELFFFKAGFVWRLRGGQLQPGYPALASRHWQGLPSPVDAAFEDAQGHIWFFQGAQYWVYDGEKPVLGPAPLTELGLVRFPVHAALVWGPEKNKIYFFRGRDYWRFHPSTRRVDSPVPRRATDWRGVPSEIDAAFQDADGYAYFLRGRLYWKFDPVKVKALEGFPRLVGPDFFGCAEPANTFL

[4] = target: Matrix metalloproteinase-15 (Homo sapiens) (UniProt P51511); experiment: Inhibition of human recombinant MMP15 at 200 uM by HxBPyne probe-based competitive activity based protein profiling assay in presence of 5 uM HxBpane competitor; outline: as §1
Matrix metalloproteinase-15 (Homo sapiens), sequence (P51511 132-669 limits assumed): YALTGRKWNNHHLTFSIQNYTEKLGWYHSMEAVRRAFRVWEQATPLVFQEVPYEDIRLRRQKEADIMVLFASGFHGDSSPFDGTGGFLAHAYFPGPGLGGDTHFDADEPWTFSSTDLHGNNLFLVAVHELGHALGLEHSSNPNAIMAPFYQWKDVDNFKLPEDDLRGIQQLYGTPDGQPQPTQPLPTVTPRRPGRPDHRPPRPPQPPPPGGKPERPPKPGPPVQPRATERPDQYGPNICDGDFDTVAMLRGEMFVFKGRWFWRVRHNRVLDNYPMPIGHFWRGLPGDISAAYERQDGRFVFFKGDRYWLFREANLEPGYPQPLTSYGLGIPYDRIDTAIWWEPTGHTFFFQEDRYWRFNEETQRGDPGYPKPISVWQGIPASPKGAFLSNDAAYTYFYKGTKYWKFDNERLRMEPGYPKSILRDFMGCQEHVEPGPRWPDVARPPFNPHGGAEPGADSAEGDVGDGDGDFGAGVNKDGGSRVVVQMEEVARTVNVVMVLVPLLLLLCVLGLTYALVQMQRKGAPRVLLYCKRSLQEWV

[5] = target: Matrix metalloproteinase-16 (Homo sapiens) (UniProt P51512); experiment: Inhibition of human recombinant MMP16 at 200 uM by HxBPyne probe-based competitive activity based protein profiling assay in presence of 5 uM HxBpane competitor; outline: as §1
Matrix metalloproteinase-16 (Homo sapiens), sequence (P51512 whole entry): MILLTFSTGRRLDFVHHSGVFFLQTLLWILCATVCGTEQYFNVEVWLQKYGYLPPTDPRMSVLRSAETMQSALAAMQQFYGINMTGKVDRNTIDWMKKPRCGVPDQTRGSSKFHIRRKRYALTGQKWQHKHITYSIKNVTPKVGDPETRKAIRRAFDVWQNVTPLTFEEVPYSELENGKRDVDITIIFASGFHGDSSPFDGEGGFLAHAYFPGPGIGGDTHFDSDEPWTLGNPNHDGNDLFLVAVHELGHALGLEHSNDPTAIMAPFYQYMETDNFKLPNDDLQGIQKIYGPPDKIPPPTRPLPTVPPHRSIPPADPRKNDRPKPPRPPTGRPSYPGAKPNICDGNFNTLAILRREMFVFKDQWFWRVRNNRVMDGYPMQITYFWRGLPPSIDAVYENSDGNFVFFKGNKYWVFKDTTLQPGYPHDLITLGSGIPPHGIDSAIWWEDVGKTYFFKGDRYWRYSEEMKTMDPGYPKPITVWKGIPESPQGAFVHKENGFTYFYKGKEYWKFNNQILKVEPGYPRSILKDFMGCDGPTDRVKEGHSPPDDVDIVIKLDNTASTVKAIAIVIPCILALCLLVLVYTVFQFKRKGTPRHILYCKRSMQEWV

[6] = target: Matrix metalloproteinase-24 (Homo sapiens) (UniProt Q9Y5R2); experiment: Inhibition of human recombinant MMP24 at 200 uM by HxBPyne probe-based competitive activity based protein profiling assay in presence of 5 uM HxBpane competitor; outline: as §1
Matrix metalloproteinase-24 (Homo sapiens), sequence (Q9Y5R2 whole entry): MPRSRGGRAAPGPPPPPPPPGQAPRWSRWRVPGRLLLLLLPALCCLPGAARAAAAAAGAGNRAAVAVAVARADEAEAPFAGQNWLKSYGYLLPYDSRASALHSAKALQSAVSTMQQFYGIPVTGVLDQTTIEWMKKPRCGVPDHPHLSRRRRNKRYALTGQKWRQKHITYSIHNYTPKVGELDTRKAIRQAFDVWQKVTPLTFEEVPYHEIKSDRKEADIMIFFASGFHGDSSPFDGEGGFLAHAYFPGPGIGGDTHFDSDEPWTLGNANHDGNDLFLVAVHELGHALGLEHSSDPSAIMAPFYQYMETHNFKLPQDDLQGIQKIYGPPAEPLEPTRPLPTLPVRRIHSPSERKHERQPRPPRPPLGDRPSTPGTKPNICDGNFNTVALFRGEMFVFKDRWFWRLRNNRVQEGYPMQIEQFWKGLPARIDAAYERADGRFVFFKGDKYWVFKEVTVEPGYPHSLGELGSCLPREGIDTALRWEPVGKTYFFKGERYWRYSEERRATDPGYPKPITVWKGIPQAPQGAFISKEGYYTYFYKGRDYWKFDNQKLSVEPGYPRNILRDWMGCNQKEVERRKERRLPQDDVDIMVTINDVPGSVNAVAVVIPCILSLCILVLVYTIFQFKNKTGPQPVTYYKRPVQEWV

[7] = target: T2, A disintegrin and metalloproteinase with thrombospondin motifs 5 (Homo sapiens) (UniProt Q9UNA0); experiment: Inhibition of human recombinant ADAMTS5 at 200 uM by HxBPyne probe-based competitive activity based protein profiling assay in presence of 5 uM HxBpane competitor; outline: as §1
T2 sequence (whole entry): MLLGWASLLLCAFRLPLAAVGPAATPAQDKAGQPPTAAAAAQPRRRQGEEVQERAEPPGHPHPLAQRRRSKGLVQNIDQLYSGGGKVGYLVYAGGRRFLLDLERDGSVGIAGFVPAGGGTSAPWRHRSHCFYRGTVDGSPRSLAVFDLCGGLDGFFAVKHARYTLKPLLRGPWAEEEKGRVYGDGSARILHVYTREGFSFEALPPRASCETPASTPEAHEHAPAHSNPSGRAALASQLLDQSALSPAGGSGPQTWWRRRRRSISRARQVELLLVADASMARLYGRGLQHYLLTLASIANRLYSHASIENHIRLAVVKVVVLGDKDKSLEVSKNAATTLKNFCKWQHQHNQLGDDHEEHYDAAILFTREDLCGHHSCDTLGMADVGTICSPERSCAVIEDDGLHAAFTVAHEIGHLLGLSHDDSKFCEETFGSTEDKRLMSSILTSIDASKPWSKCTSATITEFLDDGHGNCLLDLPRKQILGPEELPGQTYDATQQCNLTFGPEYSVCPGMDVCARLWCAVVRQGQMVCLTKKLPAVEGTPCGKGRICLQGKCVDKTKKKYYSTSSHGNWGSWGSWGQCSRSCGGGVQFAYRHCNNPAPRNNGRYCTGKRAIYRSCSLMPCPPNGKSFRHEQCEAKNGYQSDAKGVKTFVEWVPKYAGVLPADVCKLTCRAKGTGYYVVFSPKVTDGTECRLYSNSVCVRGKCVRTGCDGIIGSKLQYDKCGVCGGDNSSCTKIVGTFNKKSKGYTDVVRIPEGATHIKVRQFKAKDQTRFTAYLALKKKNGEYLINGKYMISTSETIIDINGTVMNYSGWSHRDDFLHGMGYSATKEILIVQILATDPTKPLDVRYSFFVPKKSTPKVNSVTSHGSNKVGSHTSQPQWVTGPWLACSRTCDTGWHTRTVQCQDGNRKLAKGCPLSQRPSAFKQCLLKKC

Neutrophil collagenase = Neutrophil collagenase (Homo sapiens, UniProt P22894); experiment: Inhibition of human recombinant MMP8 by fluorogenic substrate assay
Neutrophil collagenase, sequence (P22894 whole entry): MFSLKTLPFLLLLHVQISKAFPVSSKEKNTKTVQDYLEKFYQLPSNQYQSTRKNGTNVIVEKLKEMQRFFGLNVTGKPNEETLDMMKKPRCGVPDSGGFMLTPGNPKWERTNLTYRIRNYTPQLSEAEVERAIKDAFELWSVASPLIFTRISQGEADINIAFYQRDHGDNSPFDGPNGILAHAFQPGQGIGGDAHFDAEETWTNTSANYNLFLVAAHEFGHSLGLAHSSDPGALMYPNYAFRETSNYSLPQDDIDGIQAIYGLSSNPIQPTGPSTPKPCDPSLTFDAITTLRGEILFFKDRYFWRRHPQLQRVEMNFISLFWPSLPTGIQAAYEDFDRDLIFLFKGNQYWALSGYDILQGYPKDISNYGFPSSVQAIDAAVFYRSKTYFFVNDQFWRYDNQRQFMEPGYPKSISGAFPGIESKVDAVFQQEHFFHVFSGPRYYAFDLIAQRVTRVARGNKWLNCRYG
Outline: (§2)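 Enzyme (MMP8 6 nM, MMP9 2 nM, MMP13 1.5 nM final) preincubated with inhibitor 30 min in 50 mM HEPES pH 7.5, 10 mM CaCl2, 0.05% Brij-35, at RT. Mca-PLGL-Dpa-AR-NH2 added at 5 μM; fluorescence (ex 328/em 393 nm) read each minute for 10 min. Initial rates by linear least squares; IC50 from variable-slope sigmoidal fit. Triplicate; mean with 95% CI.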

[8] = target: Matrix metalloproteinase-9 (Homo sapiens, UniProt P14780); experiment: Inhibition of human recombinant MMP9 by fluorogenic substrate assay; outline: as §2
Matrix metalloproteinase-9, sequence (P14780 whole entry): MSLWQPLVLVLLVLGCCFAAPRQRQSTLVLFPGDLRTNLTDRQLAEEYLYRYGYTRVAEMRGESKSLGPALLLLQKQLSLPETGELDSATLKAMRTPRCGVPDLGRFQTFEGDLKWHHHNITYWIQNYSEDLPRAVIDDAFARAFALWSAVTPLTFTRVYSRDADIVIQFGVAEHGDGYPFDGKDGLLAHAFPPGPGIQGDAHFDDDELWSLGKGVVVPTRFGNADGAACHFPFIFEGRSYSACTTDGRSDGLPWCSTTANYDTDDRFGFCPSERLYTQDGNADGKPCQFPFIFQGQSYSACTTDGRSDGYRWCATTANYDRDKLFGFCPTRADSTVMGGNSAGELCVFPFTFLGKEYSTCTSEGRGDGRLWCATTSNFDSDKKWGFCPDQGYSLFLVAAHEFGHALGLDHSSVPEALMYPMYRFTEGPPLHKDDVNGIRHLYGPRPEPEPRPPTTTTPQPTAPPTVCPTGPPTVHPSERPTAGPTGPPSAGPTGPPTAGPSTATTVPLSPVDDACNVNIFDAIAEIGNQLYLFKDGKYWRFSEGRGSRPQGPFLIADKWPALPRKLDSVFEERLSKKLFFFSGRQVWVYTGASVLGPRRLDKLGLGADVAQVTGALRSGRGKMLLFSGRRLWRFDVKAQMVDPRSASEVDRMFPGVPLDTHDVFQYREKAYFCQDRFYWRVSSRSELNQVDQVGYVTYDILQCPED

[9] = target: Matrilysin (Homo sapiens) (UniProt P09237); experiment: Inhibition of human recombinant MMP7 at 200 uM by HxBPyne probe-based competitive activity based protein profiling assay in presence of 5 uM HxBpane competitor; outline: as §1
[10] = target: Disintegrin and metalloproteinase domain-containing protein 10 (Homo sapiens) (UniProt O14672); experiment: Inhibition of human recombinant ADAM10 at 200 uM by HxBPyne probe-based competitive activity based protein profiling assay in presence of 5 uM HxBpane competitor; outline: as §1
Disintegrin and metalloproteinase domain-containing protein 10 (Homo sapiens), sequence (O14672 whole entry, the tested form may be a part): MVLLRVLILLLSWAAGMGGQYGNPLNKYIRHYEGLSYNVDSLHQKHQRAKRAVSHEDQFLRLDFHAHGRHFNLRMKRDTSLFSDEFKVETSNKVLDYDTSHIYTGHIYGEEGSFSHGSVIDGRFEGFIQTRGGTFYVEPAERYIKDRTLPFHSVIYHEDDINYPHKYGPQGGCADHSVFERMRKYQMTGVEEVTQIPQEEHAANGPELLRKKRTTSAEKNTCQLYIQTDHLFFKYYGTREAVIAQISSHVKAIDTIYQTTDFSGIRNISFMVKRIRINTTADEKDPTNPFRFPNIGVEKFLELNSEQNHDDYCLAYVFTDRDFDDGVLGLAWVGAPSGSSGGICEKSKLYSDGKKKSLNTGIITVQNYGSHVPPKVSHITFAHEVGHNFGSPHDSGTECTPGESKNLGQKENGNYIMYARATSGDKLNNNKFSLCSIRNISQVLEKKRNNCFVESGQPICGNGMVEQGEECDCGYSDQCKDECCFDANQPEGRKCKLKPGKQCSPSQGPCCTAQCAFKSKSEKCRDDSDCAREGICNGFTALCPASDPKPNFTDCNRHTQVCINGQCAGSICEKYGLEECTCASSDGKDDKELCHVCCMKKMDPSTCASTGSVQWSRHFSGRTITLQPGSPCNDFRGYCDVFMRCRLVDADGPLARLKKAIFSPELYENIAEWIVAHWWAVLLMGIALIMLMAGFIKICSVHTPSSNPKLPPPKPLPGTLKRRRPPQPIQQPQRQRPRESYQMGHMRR

[11] = target: Disintegrin and metalloproteinase domain-containing protein 12 (Homo sapiens) (UniProt O43184); experiment: Inhibition of human recombinant ADAM12 at 200 uM by HxBPyne probe-based competitive activity based protein profiling assay in presence of 200 uM HxBpane competitor
Disintegrin and metalloproteinase domain-containing protein 12 (Homo sapiens), sequence (O43184 whole entry, the tested form may be a part): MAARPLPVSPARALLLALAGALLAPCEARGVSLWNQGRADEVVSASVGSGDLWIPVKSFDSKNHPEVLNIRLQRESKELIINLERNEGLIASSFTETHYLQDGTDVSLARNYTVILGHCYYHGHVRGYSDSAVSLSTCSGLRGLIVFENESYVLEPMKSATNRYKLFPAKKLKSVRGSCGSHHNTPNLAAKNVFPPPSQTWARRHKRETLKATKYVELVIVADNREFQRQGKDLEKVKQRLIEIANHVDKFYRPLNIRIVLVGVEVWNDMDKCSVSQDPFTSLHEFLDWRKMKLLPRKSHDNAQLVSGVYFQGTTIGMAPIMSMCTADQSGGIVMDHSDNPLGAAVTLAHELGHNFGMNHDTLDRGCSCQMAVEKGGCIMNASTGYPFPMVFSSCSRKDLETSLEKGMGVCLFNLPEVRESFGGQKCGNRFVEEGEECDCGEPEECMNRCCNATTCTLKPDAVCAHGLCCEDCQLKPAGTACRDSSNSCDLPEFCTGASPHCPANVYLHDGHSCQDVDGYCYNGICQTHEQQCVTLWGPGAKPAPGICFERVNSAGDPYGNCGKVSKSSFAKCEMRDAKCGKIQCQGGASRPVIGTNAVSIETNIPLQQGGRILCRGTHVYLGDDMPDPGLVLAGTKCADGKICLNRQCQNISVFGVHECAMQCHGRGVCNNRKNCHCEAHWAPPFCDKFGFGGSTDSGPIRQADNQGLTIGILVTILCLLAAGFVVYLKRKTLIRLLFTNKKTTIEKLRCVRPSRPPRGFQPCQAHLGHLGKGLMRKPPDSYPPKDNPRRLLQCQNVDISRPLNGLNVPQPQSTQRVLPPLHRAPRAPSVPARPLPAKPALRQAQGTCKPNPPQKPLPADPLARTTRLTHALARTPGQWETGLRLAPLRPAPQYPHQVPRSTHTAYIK
Outline: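 Metalloprotease at 1.6 μM final in PBS, without liver proteome. HxBPyne probe cocktail 20 μM final, with inhibitor 200 μM or DMSO. Preincubated 30 min on ice, then irradiated 365 nm for 1 h on ice. Rhodamine-azide click chemistry, then SDS-PAGE and in-gel fluorescence scanning. Integrated band intensity expressed as % of DMSO control.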

Activity [1]	Activity [2]	Activity [3]	Activity [4]	Activity [5]	Activity [6]	Activity [7]	IC50 (Neutrophil collagenase)	IC50 [8]	Activity [9]	Activity [10]	Activity [11]	SMILES
inactive	inactive	inactive	inactive	inactive	inactive	inactive	> 100 µM	> 100 µM	inactive	inactive	inactive	Oc1nc(SCc2ccc(Cl)cc2)nc2c1CCC2
inactive	inactive	inactive	inactive	inactive	inactive	inactive	> 100 µM	> 100 µM	inactive	inactive	inactive	COc1ccc(CSc2nc(C)cc(O)n2)cc1
